# Bioassay records (PubChem BioAssay)
# The list is a sample of the results.
# PGC1a Ac signal: compounds raising PGC1a acetylation signal, primary screen, PGC1a modulator project, cell-based, U2OS, AlphaScreen, signal-increasing mode. activation, % at 15.6 µM. overnight. AID 651723, 2012. hit rate 0.21% among 350,000;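 active = every replicate reaching activation of at least 50%, whatever the mean replicate activation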;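 note: hits raise the AlphaScreen acetylation signal above neutral controls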
#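 Test system: U2OS cells expressing flag-PGC1a plus GCN5; Amount: 7000 U2OS cells per well; Compound: single test concentration per compound; Incubation: compound overnight at 37 °C, each detection step 1 h RT; Signal: AlphaScreen lysate read.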
# Hep G6PC suppr: suppressors of forskolin-stimulated G6PC mRNA, dose response, PGC-1a acetylation activator project, cell-based, hepatocytes, RT-qPCR, cherry-picked samples; shares compounds with PGC1a Ac signal; primary mouse hepatocytes; G6PC suppression (normalized activity, % of positive control; higher = more suppression), % at 26 µM; 240 tested, under 10 active;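 active = dose curves showing G6PC suppression whose half-maximal dose is at most twice the top valid dose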;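 note: G6PC expression relative to GAPDH housekeeping gene as delta delta Ct; 0% = median of neutral control wells and 100% = median of positive control wells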
# PCK1 hep suppr: suppression of PCK1 mRNA in primary hepatocytes, dose response, PGC-1a acetylation activator project, cell-based, primary mouse hepatocytes, RT-qPCR, cherry-pick; AID 743465, 2014; PCK1 expression decrease, unspecified at 26 µM; 230 tested, under 10 active; forskolin-stimulated; shares compounds with PGC1a Ac signal;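 active = compounds lowering PCK1 expression whose fitted half-maximal concentration is at most twice the top tested dose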;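 note: values are delta delta Ct of PCK1 relative to GAPDH; higher delta delta Ct means lower PCK1 expression so positive values indicate hits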
# Hep PGC-1a down: suppression of PGC-1a mRNA in primary hepatocytes, dose response, PGC-1a acetylation activator project, cell-based, primary mouse hepatocytes, RT-qPCR, cherry-pick; shares compounds with PGC1a Ac signal; PGC-1a mRNA qPCR, forskolin; top dose 26 µM; max activity (PGC-1a expression decrease), %; 240 tested, under 10 active; AID 743467, 2014;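 active = compound lowering PGC-1a expression with fitted half-maximal concentration at most twice its top tested dose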;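 note: 0% = neutral control wells median and 100% = positive control wells median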
# Numbers without * were called inactive.
SMILES,PGC1a Ac signal,others
C1=C(c2ccccc2)CCNC1,-47,
CC(=O)OC1(C)CC(C)C(=O)C(C(O)CC2CC(=O)NC(=O)C2)C1 (configuration not stated),-93,
C[C@@H]1C[C@@H]([C@H](O)CC2CC(=O)NC(=O)C2)C(=O)[C@@H](C)C1,-73,
CCn1nc(-c2cccs2)nc2c(=O)n(C)c(=O)nc1-2,-40,
COc1ccc(CC2NCC(O)C2OC(C)=O)cc1 (configuration not stated),-92,
O=C1NCN(c2ccccc2)C12CCN(C(c1cc3ccccc3o1)c1nnnn1C1CCCCC1)CC2 (configuration not stated),84*,
CCn1nc(/C=C/c2ccccc2)nc2c(=O)n(C)c(=O)nc1-2,-69,
CN1CCN(Cc2cc(C(C)(C)C)c(O)c(C(C)(C)C)c2)CC1,130*,
CC(=O)OC(C)(C)/C=C/C(=O)C(C)(O)C1C(O)CC2(C)C3CC=C4C(CC(O)C(=O)C4(C)C)C3(C)C(=O)CC12C (configuration not stated),-70,
C[C@@H]1CN([C@H](C)CO)C(=O)c2c(c3ccccc3n2C)-c2ccccc2CO[C@@H]1CN(C)C(=O)Oc1ccccc1,265*,
CCOc1ccc(-c2cc(C)[n+](CCc3ccc(OC)c(OC)c3)c(-c3ccc(OCC)cc3)c2)cc1,230*,
O=C1CN=C(c2ccc[nH]2)c2cc(Cl)ccc2N1,-41,
C[C@@H]1O[C@@H](O[C@@H]2C=C3CC[C@@H]4C(CC[C@]5(C)[C@@H](c6ccc(=O)oc6)CC[C@]45O)[C@@]3(C)CC2)[C@H](O)[C@H](O)[C@H]1O (some centres not stated),-67,
COc1ccc(-n2nnnc2C(CCc2ccccc2)N2CCC(n3c(=O)[nH]c4ccccc43)CC2)cc1 (configuration not stated),-55,
C[C@@H]1O[C@@H](O[C@@H]2C=C3CCC4C(CC[C@]5(C)[C@@H](c6ccc(=O)oc6)CC[C@]45O)[C@@]3(C)CC2)[C@H](O)[C@H](O)[C@H]1O (some centres not stated),-60,
COc1ccc(OC(=O)N(C)C[C@H]2OCc3ccccc3-c3c(n(C)c4ccccc34)C(=O)N([C@@H](C)CO)C[C@H]2C)cc1,62*,Hep G6PC suppr=13;PCK1 hep suppr=48;Hep PGC-1a down=46
CC1=CC2OC3CC4OC(=O)C=CC=CC(C(C)O)OCC(O)C(C)CC(=O)OCC2(CC1O)C4(C)C31CO1 (configuration not stated),-81,
C1=NCCc2c1[nH]c1ccccc21,156*,
C=C1C(=O)O[C@@H]2C[C@@H](C)[C@@H]3C=CC(=O)[C@@]3(C)[C@@H](O)[C@H]12,-47,
Cc1cc(C)n(-c2ccc(NN=C(C#N)C#N)cc2)n1,-41,
CC(=O)OC(C)(C)/C=C/C(=O)[C@](C)(O)[C@H]1[C@H](O)C[C@@]2(C)[C@@H]3CC=C4[C@H](C[C@H](O)C(=O)C4(C)C)[C@]3(C)C(=O)C[C@]12C,-88,
CCn1cc(C(=O)N2CCOCC2)c2ccccc21,-59,
CC(=O)OC[C@]12CCC(C)=C[C@H]1O[C@@H]1[C@H](O)[C@@H](OC(C)=O)[C@@]2(C)[C@]12CO2,-86,
CC(=O)c1c(C)n(C2CCCCC2)c2ccc(O)cc12,-55,
COc1ccc(-n2c(O)c(/C(C)=N/Nc3ccccc3)c(=O)[nH]c2=O)cc1,-45,
CCC1(OC(=O)CN)C(=O)OCc2c1cc1n(c2=O)Cc2cc3ccccc3nc2-1 (configuration not stated),-43,
Oc1ccc2c3c1O[C@H]1[C@@H](O)CC[C@@]4(O)[C@@H](C2)N(CC2CCC2)CC[C@]314,-57,
CCOC(=O)[C@]1(C#N)[C@@H]2C=CC(C(N)=O)=CN2[C@@H](C(N)=O)[C@@H]1c1ccc(F)cc1,-88,
O=c1[nH]c(=S)[nH]c(O)c1N=Nc1ccc(SC(F)F)cc1,-50,
CC1=C(C/C(C)=C/c2ccccc2)/C(=C/CO)[C@@H]2OC(=O)O[C@]2(C)C12CC2,-43,
